Among all 330,000 compounds or so, about 300 (0.091%) were called active. The entries come from a sample that favours actives as a whole. A number with no mark means an inactive call.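 The calls were made as follows: active = percent activation above the screen-wide mean plus 3 SD (cut at about 25% in these data); inactive = the rest.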
Molecular target: Caspase-7 (Homo sapiens) (UniProt P55210)
Assay: procaspase-7 activators, primary screen, counter-screen for procaspase-3 activator project, biochemical, absorbance, HTS, human (AID 463210)
Conditions: recombinant procaspase-7, Ac-DEVD-pNA absorbance 405 nm; at 8.5 µM; stronger effect = higher value; D23A/D198A/D206A triple mutant, cannot self-cleave; scale: DMSO 0, 5 µM enzyme 100
Summary of the method: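 System: Procaspase-7 triple mutant (PC-7 D3A); measure: % activation from two-timepoint absorbance difference, scaled to controls; times: 1 h compound preincubation, 2 h substrate cleavage, 25 °C; also added: Ac-DEVD-pNA substrate, 400 µM as added; measured by: Epi-absorbance of released pNA at 405 nm, two timepoints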

Chain of Caspase-7 (Homo sapiens) (P55210 whole entry D23A/D198A/D206A): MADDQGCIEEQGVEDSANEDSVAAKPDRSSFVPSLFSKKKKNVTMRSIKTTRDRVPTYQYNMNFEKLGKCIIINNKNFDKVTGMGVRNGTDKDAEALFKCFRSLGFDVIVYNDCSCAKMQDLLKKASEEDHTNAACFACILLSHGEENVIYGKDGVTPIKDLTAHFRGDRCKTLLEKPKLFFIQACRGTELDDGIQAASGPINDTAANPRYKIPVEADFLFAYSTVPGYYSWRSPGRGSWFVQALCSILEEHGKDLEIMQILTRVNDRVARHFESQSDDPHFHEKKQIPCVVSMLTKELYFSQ

SMILES	activation
CCCCOC(=O)Cn1c(=O)n(CC(=O)OCCCC)c2cc(C)ccc21	26.8% (active)
COc1ccc(Nc2ncnc3sc(-c4ccccc4)cc23)c(OC)c1	47.3% (active)
Cc1cc(C)cc(Oc2c(C(F)(F)F)oc3cc(OCC(=O)O)ccc3c2=O)c1	-4.44%
CCNS(=O)(=O)c1ccc(NC(=O)c2cncc(Br)c2)cc1	3.96%
CC1(C)C(C=C(Cl)Cl)C1C(=O)NC(O)C(=O)c1ccccc1 (stereo not given)	6.56%
COc1ccc(NC(=O)c2cccc3c2C(=O)N(CC2CCCO2)C3)cc1OC (stereo not given)	9.62%
Cc1ccc(S(=O)(=O)N2C[C@@H]3CCCC[C@@H]3[C@@H](C)[C@H]2c2cn(Cc3ccccc3)c3ccc(F)cc23)cc1	6.02%
Cc1ccc(S(=O)(=O)NCC(=O)N(CC(=O)NCC2CCCO2)c2cccc(F)c2)cc1 (stereo not given)	-1.1%
COc1ccccc1N1CCN(C(=O)c2ccc(NC3=NC4CS(=O)(=O)CC4S3)cc2)CC1 (stereo not given)	5.2%
O=C(COc1ccccc1Cl)N1N=C(c2cccs2)CC1c1ccco1 (stereo not given)	-20%
Cc1ccc2nsnc2c1S(=O)(=O)N1CCCC1C(=O)O (stereo not given)	8.06%
COc1ccc(-n2cc(CNC3CCOCC3)c(-c3cccc(F)c3)n2)cc1	-1.78%
Cn1cc(S(=O)(=O)NC(c2ccccc2)c2ccccc2)c(=O)n(C)c1=O	8.63%
COc1ccc(NC(=O)CNC(=O)Cn2ccc3ccccc3c2=O)c(OC)c1	-4.04%
CN(CC(=O)Nc1ccccc1Cl)C(=O)c1ccccc1SCC(=O)N1CCCC1	5.38%
CC(CCc1ccccc1)NC(=O)COC(=O)c1ccc(F)cc1 (stereo not given)	4.27%
CCCCc1ccc(NS(=O)(=O)c2cccc(C(=O)N3CCCN(C)CC3)c2)cc1	-3.56%
Nc1ncnc(Nc2cccc(Cl)c2Cl)n1	1.33%
COC(=O)/C=C(\Oc1ccccc1)C1(O)CCCCC1	7.7%
CN1CCN(C(=O)C2=C[C@H](c3ccc4c(c3)OCO4)C[C@H](OCc3ccc(CO)cc3)O2)CC1	0.27%
O=C(Cn1cncn1)N/N=C/c1c2ccccc2cc2ccccc12	-18.1%
COc1ccc(-c2onc3ccc(C(C)=O)cc23)cc1	68.7% (active)
CCOc1cc(C(=O)Nc2c(C)ccc3nsnc23)cc(OCC)c1OCC	-0.81%

SMILES	activation
COc1ccc(-c2sc3ccc(OC)cc3c2C#Cc2ccccn2)cc1	25.1%
C=CCN(C(=O)Nc1ccc2oc(C)nc2c1)c1ccccc1	-21.8%
CCOC(=O)C1(CCOC)CCN(Cc2cc3ccccc3s2)CC1	31.9% (active)
Cc1cccc(-n2c(SCC(=O)Nc3cccc(S(=O)(=O)NC4=NCCCCC4)c3)nc3ccccc3c2=O)c1C	-0.51%
O=C(c1cn(-c2ccccc2)nc1-c1cccnc1)N1CCN(S(=O)(=O)c2ccccc2F)CC1	11.3%
CCN(C(=O)COC(=O)c1ccc(COc2ccc3c(C)cc(=O)oc3c2)cc1)C1CCS(=O)(=O)C1 (stereo not given)	11%
CSCCC(NS(=O)(=O)c1ccc(C)cc1)C(=O)NCCc1c[nH]c2ccccc12 (stereo not given)	-0.01%
Cc1ccc(S(=O)(=O)N(CC(=O)NCCSC2CCCCC2)c2ccccc2F)cc1	12.3%
O=S(=O)(Cc1noc(-c2ccc(OC(F)(F)F)cc2)n1)c1ccc(F)cc1	10.7%
COc1ccc(/C=N/Nc2nc(-c3ccc(C)cc3)c(C#N)c(=O)[nH]2)cc1	1.13%
O=c1c2ccccc2ccc2ccc(P(=O)(O)O)cc12	4.72%
CC1(C)Cc2c(C#N)c(SCc3nc4ccccc4[nH]3)nc(N3CCOCC3)c2CO1	33% (active)
Cc1ccc2c(CC(=O)NCc3cccs3)coc2c1	-3.04%
COc1ccc(NC(=O)C2CCN(S(=O)(=O)c3ccc4[nH]c(=O)oc4c3)CC2)c(OC)c1	-1.26%
CN(CC(=O)Nc1ccccc1Cl)C(=O)COc1cccc2c1OC(C)(C)C2	-0.56%
COc1ccccc1N1N=C(c2cccs2)CC1c1ccccc1 (stereo not given)	-22.6%
CCCCCCCC[n+]1cccc(C(=O)N2c3c(nc(N)[nH]c3=O)NC(C)C2C)c1 (stereo not given)	-2.79%
Cc1ccc(S(=O)(=O)N2CCC(C(=O)N[C@@H](C)C(=O)NCc3ccco3)CC2)cc1	-5.6%
CC(=O)N1c2ccc(S(=O)(=O)N3CCCC(C(=O)NCc4ccc(Cl)cc4)C3)cc2CC1C (stereo not given)	1.56%
CC1=C(N2CCN(c3ncccn3)CC2)CCC1=O	-1.68%
CCCS(=O)(=O)N1CCC(C(=O)NCCc2ccc(OC)c(OC)c2)CC1	5.54%
O=c1cc(CO)oc(C(Nc2cccc(C(F)(F)F)c2)c2ccccn2)c1O (stereo not given)	-8.69%
COc1ccc(OCc2cc(C(=O)N3CCCC3)no2)c2ccccc12	-1.07%

SMILES	activation
Cc1ccccc1NC(=O)CSC1=NCCN1	9.38%
CC1=NN(C(N)=S)C(=O)C1N=Nc1cc(Cl)ccc1Cl (stereo not given)	42% (active)
Cc1ccc(S(=O)(=O)NCCC(=O)OCC(=O)N(C)c2ccccc2)cc1	1.61%
CC1(c2nnc(Cc3ccccc3)o2)CC(c2ccccc2F)=NO1 (stereo not given)	-4.57%
Cc1nc(SCC(=O)N2CCc3ccccc3C2)c2c(C)c(C)sc2n1	18.1%
CN(C)CCCSc1ccccc1NC(=O)/C=C/c1ccccc1	10.4%
CC(C)C1Nc2c(C(=O)O)cccc2C(Nc2ccccc2C(=O)O)C1(C)C (stereo not given)	-0.22%
O=C(CCn1nnc2ccccc2c1=O)N[C@@H](Cc1c[nH]c2ccccc12)C(=O)O	9.07%
Cc1coc2c1c(C)cc1oc(=O)c(CC(=O)NCC(=O)N[C@H](C(=O)O)C(C)C)c(C)c12	-1.78%
O=C(NC1CCc2ccccc21)C12CN(Cc3ccccc3)CC1C(c1cccc([N+](=O)[O-])c1)=NO2 (stereo not given)	7.39%
CCOC(=O)c1cccc(NC(=O)c2ccc(F)cc2F)c1	-3.97%
COc1cccc(NC(=O)Cn2c3ccccc3c3nc4n(c(=O)c32)CCS4)c1	9.71%
O=C(NCCS(=O)(=O)N1CCN(c2ccccc2F)CC1)c1ccc(Br)o1	10.8%
COc1cc(N=Cc2c(O)c3ccccc3oc2=O)c(OC)cc1Cl	14.3%
CCN(CC)c1ccc2oc(=O)c(C)nc2c1	40.2% (active)
Cc1csc(/N=C/N(C)C)c1C#N	-2.59%
CCOC(=O)N1CCN(Cc2nnc(-c3ccccc3Cl)o2)CC1	-1.71%
CC1CCN(C(=O)Cn2nnnc2CN2CCOCC2)CC1	0.88%
O=C1CCCCN1CCCC(=O)N1CCCC(Nc2ccc(F)cc2)C1 (stereo not given)	-11.7%
CC(OC(=O)c1ccc2noc(-c3ccccc3)c2c1)C(N)=O (stereo not given)	-10.9%
O=C1CN(C(=O)c2cc(F)cc(F)c2)c2ccccc2N1	2.59%
CSCc1cc(N2CCOCC2)nc(SCc2ccc(Cl)cc2Cl)n1	-1.6%
COc1ccc(OC)c(S(=O)(=O)Nc2cccc(-c3ccc4nncn4n3)c2)c1	5.81%

SMILES	activation
COc1ccccc1CNC(=O)COC(=O)CNS(=O)(=O)c1ccc(NC(C)=O)cc1	7.44%
Cc1ccc(S(=O)(=O)N2CCC3(CC2)OCCO3)c(C)c1	7.32%
COc1ccc(C(CC(=O)N2CCN(c3ccccc3)CC2)c2c(O)cc(OC)cc2OC)cc1 (stereo not given)	5.61%
CCOC(=O)[C@@H]1[C@H]2COc3cc(OC)ccc3[C@@H]2N2C(=O)N(c3cccc(C)c3)C(=O)[C@@]12C	-1.89%
CC(C)C[C@@H](COc1ccccc1)N1CCN(CC(C)C)CCC1=O	-4.75%
CCOC(=O)C1=C(CN2CCc3ccccc32)NC(=O)NC1c1cc(C)ccc1C (stereo not given)	1.19%
COc1cccc(C(=O)n2ccc(-c3cccs3)n2)c1	7.3%
CCCSc1ncccc1C(=O)O	5.5%
CCOC(=O)Cn1c2c(c(-c3ccccc3OC)cc1=O)CCCC2	0.27%
Cc1ccc2c(C)c(C(=O)N3CCN(c4ccncc4)CC3)oc2c1C	0%
COC(=O)c1ccc(CN2CCN(CCCc3ccccc3)C(CCO)C2)cc1 (stereo not given)	2.25%
O=S(=O)(NCCSc1ccccn1)c1ccc(Cl)cc1	-2.06%
CCN(CCNC(=O)C1=C(C)C(=O)OC12CCC(C)CC2)c1ccccc1 (stereo not given)	-6.83%
CCOc1cc(C(=O)N2CCc3cc(OC)c(OC)cc3C2)ccc1OC(F)F	10.5%
CCN(CC)c1ccc(C(=O)Nn2c(C)nc3ccccc3c2=O)cc1	-1.52%
CCOC(=O)N1CCN(C(=O)c2ccccc2SCC(=O)NCC2CCCCC2)CC1	-1.95%
CC(C)CN1CCNC(=O)C1CC(=O)N(C)CC1CCOCC1 (stereo not given)	-1.75%
COC(=O)CC1=NN(c2nc(C)cc(C)n2)C(=O)C1	2.23%
COC(=O)Cc1c(C)c2ccc(OCC(=O)NCc3ccc4c(c3)OCO4)cc2oc1=O	13.2%
COc1ccc(COCCN2CCN(S(=O)(=O)c3ccccc3)CCC2=O)cc1	-12.7%
CCOc1cc(C(=O)OCC(=O)Nc2cccc(C)c2)ccc1OCC(=O)N1CCOCC1	15.3%

From PubChem BioAssay AID463210 (The Scripps Research Institute Molecular Screening Center, 2010)
